The subject of assay [1] is Mycobacterium tuberculosis. Nature of the assay: Antimycobacterial activity against Mycobacterium tuberculosis H37Rv ATCC 27294 by BACTEC radiometric respiratory technique. The class given is functional. An outline of the steps: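 Compounds prepared as DMSO solutions and tested over 256 to 1 µg/ml, with isoniazid and rifampicin as reference drugs.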
The test system of assay [2] is Klebsiella pneumoniae. Description: Antibacterial activity against Klebsiella pneumoniae by broth microdilution method. In kind it is functional. (In general: Broth dilution looks for growth in wells or tubes with falling amounts of substance.)
Assay [3] deals with Candida albicans. Description: Antifungal activity against Candida albicans by broth microdilution method. In kind it is functional.
For assay [4], the system named is Escherichia coli. Description: Antibacterial activity against Escherichia coli by broth microdilution method. In kind it is functional.
Assay [5] deals with Rhizopus sp. Description: Antifungal activity against Rhizopus sp. by broth microdilution method.
The subject of assay [6] is Staphylococcus aureus. Nature of the assay: Antibacterial activity against Staphylococcus aureus by broth microdilution method. The class given is functional.
Assay [7] concerns Aspergillus flavus. Description: Antifungal activity against Aspergillus flavus by broth microdilution method. In kind it is functional.
The test system of assay [8] is Mycobacterium tuberculosis. Description: Ratio of isoniazid MIC to drug MIC for Mycobacterium tuberculosis H37Rv ATCC 27294. In kind it is functional.
Assay [9] relates to Mycobacterium tuberculosis. Description: Ratio of rifampicin MIC to drug MIC for Mycobacterium tuberculosis H37Rv ATCC 27294. The class given is functional.
Assay [10] relates to Rhizopus. Nature of the assay: Ratio of amphotericin B MIC to drug MIC for Rhizopus sp. The class given is functional.
The subject of assay [11] is Klebsiella pneumoniae. Description: Ratio of ciprofloxacin MIC to drug MIC for Klebsiella pneumoniae. In kind it is functional.
Assay [12] has as its system Staphylococcus aureus. Description: Ratio of ciprofloxacin MIC to drug MIC for Staphylococcus aureus. In kind it is functional.

Structures are written as SMILES. Converted amounts (≈) assume the structure as drawn. Bounds are passed on as bounds.

Regarding `CCOC(=O)Cc1csc(N/N=C2\CC(c3ccc(Cl)cc3)NC(c3ccc(Cl)cc3)C2C)n1` (stereo not given), the MIC – broadly, the least concentration at which growth counts as inhibited – in assay [1] is > 256 µg/mL; in assay [2], 128 µg/mL (≈ 247 µM); in assay [3] it was > 256 µg/mL; in assay [4] it was 64 µg/mL (≈ 124 µM); in assay [5], 128 µg/mL (≈ 247 µM); in [6], 32 µg/mL (≈ 61.8 µM). This compound also gave an MIC in assay [7] of 64 µg/mL (≈ 124 µM).
For `CCC1/C(=N/N=C2\NC(=O)CS2)CC(c2ccccc2)NC1c1ccccc1` (stereo not given), the MIC in assay [1] was > 256 µg/mL; in assay [2], > 256 µg/mL; in [3], 256 µg/mL (≈ 652 µM); in assay [4], > 256 µg/mL; in assay [5], > 256 µg/mL; in assay [6] it was 128 µg/mL (≈ 326 µM). The MIC in assay [7] was > 256 µg/mL.
On to `CCOC(=O)Cc1csc(N/N=C2\CC(c3ccccc3)N(C)C(c3ccccc3)C2C)n1` (stereo not given), for which the Ratio is 1.56 in assay [8], 200 in assay [9] and 1 in assay [10]. Moreover, the minimal inhibitory concentration (MIC) turned out to be 16 µg/mL (≈ 34.6 µM) in [1]; 32 µg/mL (≈ 69.2 µM) in assay [2]; 256 µg/mL (≈ 553 µM) in assay [3]; 128 µg/mL (≈ 277 µM) in assay [4]; 8 µg/mL (≈ 17.3 µM) in assay [5]; 16 µg/mL (≈ 34.6 µM) in assay [6]. Also, inhibition of growth in [7] (MIC) required 64 µg/mL (≈ 138 µM).
With `CCOC(=O)Cc1csc(N/N=C2\CC(c3ccc(OC)cc3)NC(c3ccc(OC)cc3)C2C)n1` (stereo not given), the Ratio in [8] stood at 1.56; in assay [9] it was 200. For the same compound, the MIC was 16 µg/mL (≈ 31.5 µM) in assay [1]; 256 µg/mL (≈ 503 µM) in [2]; > 256 µg/mL in assay [3]; 128 µg/mL (≈ 252 µM) in assay [4]; 256 µg/mL (≈ 503 µM) in assay [5]; 64 µg/mL (≈ 126 µM) in [6]. In addition, the MIC in [7] is > 256 µg/mL.
For the compound `Cc1ccc(C2C/C(=N\N=C3/NC(=O)CS3)C(C)C(c3ccc(C)cc3)N2)cc1` (stereo not given), the Ratio is recorded as 0.39 in assay [8] and 50 in [9]. The MIC in assay [1] was 64 µg/mL (≈ 157 µM); in assay [2], 256 µg/mL (≈ 630 µM); in assay [3], > 256 µg/mL; in [4] it was 128 µg/mL (≈ 315 µM); in [5], 256 µg/mL (≈ 630 µM); in assay [6], 64 µg/mL (≈ 157 µM). Besides, the lowest concentration to inhibit growth in [7] (MIC) was 128 µg/mL (≈ 315 µM).
Regarding `CCOC(=O)Cc1csc(N/N=C2\CC(c3ccc(Br)cc3)NC(c3ccc(Br)cc3)C2C)n1` (stereo not given), the MIC is > 256 µg/mL in assay [1]; 8 µg/mL (≈ 13.2 µM) in assay [2]; 8 µg/mL (≈ 13.2 µM) in [3]; 4 µg/mL (≈ 6.6 µM) in assay [4]; 256 µg/mL (≈ 422 µM) in assay [5]; 16 µg/mL (≈ 26.4 µM) in assay [6]. The MIC in assay [7] came to 32 µg/mL (≈ 52.8 µM).
On to `CCOC(=O)Cc1csc(N/N=C2\CC(c3ccc(C)cc3)NC(c3ccc(C)cc3)C2C)n1` (stereo not given), for which the MIC in [1] is > 256 µg/mL; in assay [2], 256 µg/mL (≈ 537 µM); in assay [3], > 256 µg/mL; in [4], 128 µg/mL (≈ 269 µM); in assay [5] it was 128 µg/mL (≈ 269 µM); in assay [6], > 256 µg/mL. Also, the MIC in assay [7] is > 256 µg/mL.
As for `CCOC(=O)Cc1csc(N/N=C2\CC(c3ccc(F)cc3)NC(c3ccc(F)cc3)C2C)n1` (stereo not given), the Ratio in assay [8] was 1.56; in [9], 200. Also, the MIC in assay [1] was determined as 16 µg/mL (≈ 33 µM); in assay [2], 64 µg/mL (≈ 132 µM); in assay [3] it was 128 µg/mL (≈ 264 µM); in assay [4], 32 µg/mL (≈ 66 µM); in assay [5], 16 µg/mL (≈ 33 µM); in assay [6] it was 16 µg/mL (≈ 33 µM). Further, in [7], the MIC worked out at 32 µg/mL (≈ 66 µM).
With `CCOC(=O)Cc1csc(N/N=C2\CC(c3ccccc3)NC(c3ccccc3)C2C)n1` (stereo not given), the Ratio in assay [8] amounted to 0.39; in assay [9] it was 50. Further, the MIC in assay [1] was 64 µg/mL (≈ 143 µM); in assay [2] it was > 256 µg/mL; in assay [3], > 256 µg/mL; in assay [4], 128 µg/mL (≈ 285 µM); in assay [5], > 256 µg/mL; in assay [6], > 256 µg/mL. In assay [7], this compound gave an MIC of 256 µg/mL (≈ 571 µM).
For `CCOC(=O)Cc1csc(N/N=C2\CC(c3ccccc3)NC(c3ccccc3)C2CC)n1` (stereo not given), the MIC in assay [1] is > 256 µg/mL; in assay [2], > 256 µg/mL; in assay [3] it was > 256 µg/mL; in assay [4] it was > 256 µg/mL; in assay [5], 256 µg/mL (≈ 553 µM); in assay [6], 128 µg/mL (≈ 277 µM). Also, the MIC in [7] is > 256 µg/mL.
On to `CC1/C(=N/N=C2\NC(=O)CS2)CC(c2ccc(F)cc2)NC1c1ccc(F)cc1` (stereo not given), for which the Ratio in assay [8] was found to be 0.19; in assay [11] it was 2; in [9], 25; in [12], 1. Moreover, the MIC in assay [1] turned out to be 128 µg/mL (≈ 309 µM); in assay [2], 4 µg/mL (≈ 9.65 µM); in assay [3], 16 µg/mL (≈ 38.6 µM); in assay [4], 32 µg/mL (≈ 77.2 µM); in [5], 16 µg/mL (≈ 38.6 µM); in [6], 4 µg/mL (≈ 9.65 µM). This compound returned an MIC in [7] of 8 µg/mL (≈ 19.3 µM).
`CC1/C(=N/N=C2\NC(=O)CS2)CC(c2ccccc2)N(C)C1c1ccccc1` (stereo not given): the Ratio in assay [8] is on record as 1.56; in [9] it was 200; in [10], 1. Besides, the MIC in [1] was determined as 16 µg/mL (≈ 40.8 µM); in assay [2], 64 µg/mL (≈ 163 µM); in assay [3] it was 64 µg/mL (≈ 163 µM); in assay [4] it was 128 µg/mL (≈ 326 µM); in assay [5] it was 8 µg/mL (≈ 20.4 µM); in assay [6] it was 16 µg/mL (≈ 40.8 µM). The compound also displayed an MIC in [7] of 64 µg/mL (≈ 163 µM).
As to `COc1ccc(C2C/C(=N\N=C3/NC(=O)CS3)C(C)C(c3ccc(OC)cc3)N2)cc1` (stereo not given), the Ratio in assay [8] is listed as 0.78; in assay [9], 100. Besides, the MIC in assay [1] turned out to be 32 µg/mL (≈ 73 µM); in assay [2], 64 µg/mL (≈ 146 µM); in assay [3], 64 µg/mL (≈ 146 µM); in [4], 32 µg/mL (≈ 73 µM); in assay [5] it was 128 µg/mL (≈ 292 µM); in [6], 32 µg/mL (≈ 73 µM). This compound also gave an MIC in [7] of 128 µg/mL (≈ 292 µM).
Consider `CC1/C(=N/N=C2\NC(=O)CS2)CC(c2ccc(Br)cc2)NC1c1ccc(Br)cc1` (stereo not given), for which the Ratio is recorded as 1.56 in [8] and 200 in assay [9]. Further, the MIC in [1] is 16 µg/mL (≈ 29.8 µM); in assay [2] it was 8 µg/mL (≈ 14.9 µM); in assay [3], 64 µg/mL (≈ 119 µM); in assay [4], 16 µg/mL (≈ 29.8 µM); in assay [5], 16 µg/mL (≈ 29.8 µM); in [6], 8 µg/mL (≈ 14.9 µM). For the same compound, in assay [7], 32 µg/mL (≈ 59.7 µM) was the least that counted as inhibitory (MIC).
Take `CC1/C(=N/N=C2\NC(=O)CS2)CC(c2ccccc2)NC1c1ccccc1` (stereo not given): the results for the Ratio in [8] and in assay [9] were 0.39 and 50, respectively. For the same compound, the MIC is 64 µg/mL (≈ 169 µM) in assay [1]; 64 µg/mL (≈ 169 µM) in assay [2]; > 256 µg/mL in assay [3]; 256 µg/mL (≈ 676 µM) in assay [4]; > 256 µg/mL in assay [5]; 64 µg/mL (≈ 169 µM) in assay [6]. In addition, the MIC in [7] came out at 64 µg/mL (≈ 169 µM).
On to `CC1/C(=N/N=C2\NC(=O)CS2)CC(c2ccc(Cl)cc2)NC1c1ccc(Cl)cc1` (stereo not given), for which the Ratio was determined as 1.56 in assay [8] and 200 in [9]. Further, the minimal inhibitory concentration (MIC) in assay [1] was 16 µg/mL (≈ 35.8 µM); in [2], 128 µg/mL (≈ 286 µM); in assay [3], 128 µg/mL (≈ 286 µM); in [4], 128 µg/mL (≈ 286 µM); in [5], 256 µg/mL (≈ 572 µM); in assay [6], 8 µg/mL (≈ 17.9 µM). In [7], this compound returned an MIC of 128 µg/mL (≈ 286 µM).
Consider `C[C@@H]1[C@H](O)[C@@H](C)/C=C/C=C/C=C/C=C/C=C/C=C/C=C/[C@H](O[C@@H]2O[C@H](C)[C@@H](O)[C@H](N)[C@@H]2O)C[C@@H]2O[C@](O)(C[C@@H](O)C[C@@H](O)[C@H](O)CC[C@@H](O)C[C@@H](O)CC(=O)O[C@H]1C)C[C@H](O)[C@H]2C(=O)O` [AMPHOTERICIN B], for which the MIC in [3] came out at 8 µg/mL (≈ 8.66 µM); in [5] it was 16 µg/mL (≈ 17.3 µM); in assay [7], 8 µg/mL (≈ 8.66 µM).
For `O=C(O)c1cn(C2CC2)c2cc(N3CCNCC3)c(F)cc2c1=O` [CIPROFLOXACIN], the MIC in assay [2] stood at 16 µg/mL (≈ 48.3 µM); in [6] it was 8 µg/mL (≈ 24.1 µM).
Consider `NNC(=O)c1ccncc1` [ISONIAZID], for which inhibition of growth in [1] (MIC) required 0.25 µg/mL (≈ 1.82 µM).
As to `CO[C@H]1/C=C/O[C@@]2(C)Oc3c(C)c(O)c4c(O)c(c(/C=N/N5CCN(C)CC5)c(O)c4c3C2=O)NC(=O)/C(C)=C\C=C\[C@H](C)[C@H](O)[C@@H](C)[C@@H](O)[C@@H](C)[C@H](OC(C)=O)[C@@H]1C` [RIFAMPIN], in assay [1], the MIC amounted to 32 µg/mL (≈ 38.9 µM).

The record behind these values is ChEMBL document CHEMBL1154090, “Synthesis, spectral and biological evaluation of some new thiazolidinones and thiazoles based on t-3-alkyl-r-2,c-6-diarylpiperidin-4-ones” (2009).
